OX1R antag-1 = OX1R (HCRTR1) antagonists, primary screen, fluorescence, CHO/OX1R cells, Fluo-8 calcium, orexin A; Orexin/Hypocretin receptor type 1 (Homo sapiens), O43613; Fluo-8 calcium fluorescence; inhibition, % at 5 µM; hit rate 0.43% among 330,000; AID 434989, 2010;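 active = inhibition above its plate's threshold, mean inhibition of all tested compounds on the plate plus 3 SD, cut at about 37% in these data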;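 note: 0% = orexin A challenge wells and 100% = SB-334867-A antagonist wells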
Target sequence (O43613 whole entry, looked up): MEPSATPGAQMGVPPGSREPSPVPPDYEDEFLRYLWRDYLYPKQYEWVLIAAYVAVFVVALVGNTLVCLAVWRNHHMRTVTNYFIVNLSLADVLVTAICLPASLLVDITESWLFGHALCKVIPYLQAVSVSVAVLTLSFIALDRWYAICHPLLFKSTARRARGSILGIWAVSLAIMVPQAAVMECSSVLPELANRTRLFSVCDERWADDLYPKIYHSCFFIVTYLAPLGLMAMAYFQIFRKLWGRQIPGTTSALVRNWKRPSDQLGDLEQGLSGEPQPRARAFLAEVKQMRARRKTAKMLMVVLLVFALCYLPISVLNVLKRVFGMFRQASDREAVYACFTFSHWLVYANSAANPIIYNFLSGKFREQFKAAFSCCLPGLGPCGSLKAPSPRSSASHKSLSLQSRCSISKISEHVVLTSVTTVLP
TAAR1 ag = human TAAR1 agonists, primary screen, Fluo-8 calcium fluorescence, CHO RD-HGA16 cells; vehicle wells 0%, saturating PEA agonist 100%; Trace amine-associated receptor 1 (Homo sapiens), Q96RJ0; hit rate 0.99% among 360,000; activation, % at 3 µM;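 active = activation above the mean activation of all test compounds in the run plus 3 SD, cut at about 38% in these data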
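Test system: RD-HGA16 (CHO) cells co-expressing Gα16 and hTAAR1 / Benchmarks: DMSO vehicle as 0%, PEA at EC100 as 100% / Repeats: no replicates (n 1) / Measure: % activation from peak over basal fluorescence ratio, DMSO-to-PEA scaled / Timing: 17-24 h plating, Fluo-8 75 min 37 °C, 30 min RT / Technique: kinetic Fluo-8 calcium fluorescence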
CHO parental Ca = ATP-evoked calcium signal inhibitors, parental CHO, primary screen, counter-screen for OX1R antagonist project, cell-based, fluorescence, Fluo-8 calcium dye; parental CHO-K1, ATP-induced calcium, Fluo-8 fluorescence; inhibition, % at 5.6 µM; hit rate 0.63% among 330,000; AID 463079, 2010;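 active = inhibition above that plate's mean sample inhibition plus 3 SD, cut at about 26% in these data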;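 note: 0% = ATP-challenged DMSO wells and 100% = DMSO wells without ATP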
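Material – parental CHO cells · Reagent – ATP stimulus · Compound – single nominal dose of 5.6 µM per compound · Detection – Fluo-8 fluorescence · Read-out basis – percent inhibition of calcium signal · Controls – ATP-challenged DMSO wells low, unchallenged DMSO wells high · Repeats – no replicates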
TAAR1 antag = human TAAR1 antagonists, primary screen, Fluo-8 calcium fluorescence, CHO RD-HGA16 cells. Trace amine-associated receptor 1 (Homo sapiens), Q96RJ0. antagonist. inhibition, % at 3 µM. hit rate 1.5% among 360,000;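 active = inhibition above a per-plate cutoff, the mean inhibition of test compounds on that plate plus 3 SD, cut at about 49% in these data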;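 note: 0% = DMSO plus EC80 beta-PEA response and 100% = DMSO alone without agonist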
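System: RD-HGA16 CHO cells with stable hTAAR1 and Gα16 | Probe or stimulus: EC80 β-phenethylamine stimulus | Dosing: 3 µM, single point | Times: Dye loading 75 min at 37 °C, then 30 min room temperature | Measured by: Fluo-8 calcium-sensitive fluorescence | Read-out basis: % inhibition of agonist calcium response | Replicates: n of 1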
OX1R antag-2 = antagonists of human orexin 1 receptor (OX1R); Orexin/Hypocretin receptor type 1 (Homo sapiens), O43613; OX1R-expressing cells, FRET antagonist read-out; inhibition, % at 6.6 µM; hit rate 1.8% among 330,000; in the data active = inhibition mostly above about 38%, no sharp cut-off; inactive = mostly below about 40%;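 note: 0% = agonist challenge alone and 100% = reference antagonist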
TAAR1 ag conf = human TAAR1 agonists, retest of hits, confirmation, Fluo-8 calcium fluorescence, CHO RD-HGA16 cells; shares compounds with TAAR1 ag; hit rate 82% among 2,400; scaled: DMSO 0%, maximal phenethylamine 100%; activation, % at 3 µM;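 active = activation above a cutoff set at the run's mean compound activation plus 3 SD, cut at about 39% in these data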
Ga16 nonsel ag = nonselective calcium mobilization agonists, CHO-Ga16 cells, counter-screen for hTAAR1 agonist project, cell-based, fluorescence, CHO-Ga16 parental line; hit rate 50% among 2,400; shares compounds with TAAR1 ag; AID 651787, 2012; Fluo-8 calcium fluorescence; normalized to maximal ATP response, DMSO zero; activation, % at 3 µM;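 active = activation above the run cutoff, the mean activation over all tested wells plus 3 SD, cut at about 12% in these data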;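 note: 0% = DMSO wells and 100% = maximal ATP response on the peak over basal ratio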
TAAR1 desensitize = TAAR1 desensitization by agonist hits, confirmation, counter-screen for TAAR1 agonist project, cell-based, fluorescence, tachyphylaxis | shares compounds with TAAR1 ag | CHO RD-HGA16 hTAAR1, Fluo-8 calcium, beta-PEA response inhibition | inhibition, % at 3 µM | hit rate 46% among 2,400 | AID 651951, 2012;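 active = inhibition above the run cutoff, the mean inhibition of all test compounds plus 3 SD, cut at about 49% in these data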;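 note: beta-PEA stimulus applied at its EC80; loss of beta-PEA calcium signal after compound pretreatment read as receptor desensitization; 0% = DMSO with beta-PEA at EC80 and 100% = DMSO alone without agonist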
Ga16 nonsel ant = inhibition of ATP-evoked calcium response in CHO-Ga16 cells, counter-screen for TAAR1 agonist project, cell-based, fluorescence; shares compounds with TAAR1 ag; hit rate 39% among 2,400; CHO-Ga16 ATP-induced calcium, Fluo-8 fluorescence; inhibition, % at 3 µM;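 active = inhibition above the plate's mean compound inhibition plus 3 SD, computed per plate, cut at about 22% in these data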;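 note: 0% = EC80 ATP with DMSO and 100% = DMSO wells without ATP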
Numbers without * were called inactive; / = no result shown. Rows were chosen to be rich in hits. Some 4% of all compounds tested hit in one or more screens of this group.

SMILES	OX1R antag-1	TAAR1 ag	CHO parental Ca	TAAR1 antag	OX1R antag-2	TAAR1 ag conf	Ga16 nonsel ag	TAAR1 desensitize	Ga16 nonsel ant
CC1(C(=O)N/N=C/c2ccccc2)CC1(Cl)Cl (stereo not given)	-12.4	0.5	-12.9	-3.1	2.0	/	/	/	/
c1ccc(CCNCc2cccs2)nc1	/	52.4*	/	-19.0	/	66.5*	0.4	27.8	7.5
CN(C)c1cccc2c(S(=O)(=O)NCC3CCN(C(=O)C(=O)c4cc5ccccc5o4)CC3)cccc12	/	-2.2	/	-11.5	/	/	/	/	/
O=C(/C=C/c1ccc(F)cc1)NC(=S)Nc1ccccc1O	/	13.1	/	29.9	/	/	/	/	/
CCOC(=O)N1CCN(c2cc(=O)n(-c3cccc(C)c3)c(=O)[nH]2)CC1	1.8	8.1	-2.6	4.4	18.5	/	/	/	/
Cc1sc2ccc3sccc3c2[n+]1C	12.6	48.1*	8.4	12.9	4.5	13.9	7.7	11.2	10.3
Cc1ccc(NC(=O)C(C)OC(=O)CCC2CCCCC2)cc1 (stereo not given)	-18.7	6.2	-4.3	-3.7	4.5	/	/	/	/
COc1cc(/C=C2/SC(=S)N(Cc3ccccc3)C2=O)cc(Cl)c1O	95.5*	103.3*	67.0*	88.8*	-12.0	181.7*	198.2*	101.0*	100.2*
CCOC(=O)C(NCCc1ccccc1)(NC(C)=O)C(F)(F)F (stereo not given)	-1.3	/	-0.5	/	15.7	/	1.0	/	2.8
Cc1onc(-c2ccccc2)c1C(=O)NNC(=S)NC(=O)c1ccc2c(c1)OCO2	-2.3	89.3*	15.3	46.1	1.9	94.8*	81.2*	51.9*	37.9*
Cc1sc2c3ccsc3ccc2[n+]1C	-2.8	26.0	7.0	1.5	15.2	/	/	/	/
NC(Cc1ccccc1)c1csc(Nc2ccc(C(=O)NCCO)cc2)n1 (stereo not given)	/	44.9*	/	23.1	/	76.4*	1.6	57.7*	9.8
O=C(Nc1ccncc1)Nc1cccc(F)c1	/	92.4*	/	46.0	/	104.4*	12.1*	83.7*	17.2
Cn1c(N/N=C\c2cccc(O)c2)cc(=O)n(C)c1=O	-9.6	51.9*	-8.9	6.7	10.9	76.6*	0.6	15.0	4.8
Cc1ccc(Cn2nnc(C(=O)Nc3cccc(C)c3C)c2N)cc1	37.1*	117.5*	25.5	81.4*	3.1	123.5*	85.0*	86.6*	58.9*
CCCCN1Cc2ccccc2Oc2cc(Br)ccc2S1(=O)=O	-39.3	49.1*	-34.1	-1.3	6.2	69.2*	54.7*	19.3	18.4
Cc1ccc(Nc2cc(C)nc(NCc3ccccc3)n2)cc1	-20.0	56.3*	14.5	2.4	6.6	87.8*	42.5*	44.9	27.1*
COc1ccc(/C=C2/SC(=O)N(CCNC(=O)C3CC(=O)N(Cc4ccccc4)C3)C2=O)cc1 (stereo not given)	/	6.2	/	-11.7	/	/	/	/	/

Screening data as filed in PubChem BioAssay.
